Reference: ChEMBL document CHEMBL1122149, “Beta-carbolines: synthesis and neurochemical and pharmacological actions on brain benzodiazepine receptors” (J Med Chem, 1982)

These molecules were tested against GABA-A receptor; anion channel (assay: In vitro inhibition of [3H]diazepam binding to benzodiazepine receptor in rat cerebral cortical membrane).
Format: cell membranes

Structure (SMILES) | Ki [µM]
COC(=O)c1cc2c([nH]c3ccccc32)c(-c2ccccc2)n1 | 3.89
COC(=O)C1Cc2ccccc2CN1 (configuration not stated) | > 100
Cc1nccc2c1[nH]c1ccccc12 [HARMAN] | 12.4
COC(=O)C1Cc2c([nH]c3ccccc23)C(CO)N1 (stereo in doubt; 17) | 5
COc1ccc2[nH]c3c(c2c1)C=CNC3 | > 500
CC(=O)c1ccccn1 | > 100
COC(=O)c1cc2c3ccccc3n(C)c2cn1 | > 50
O=C(O)C1Cc2c([nH]c3ccccc23)C(c2ccccc2)N1 (configuration not stated) | 6.11
COC(=O)C1CC2=C(C(c3ccccc3)N1)N(C)c1ccccc1C2 (configuration not stated) | > 100
COC(=O)C1Cc2c([nH]c3ccccc23)C(c2ccccc2)N1 (stereo in doubt; 60) | 174
COC(=O)C1=Cc2c([nH]c3ccccc23)C(c2cccnc2)N1 (configuration not stated) | 6.25
OCc1cc2c3ccccc3nc-2c[nH]1 | 1.47
CCC1NC(C(=O)OC)=Cc2c1n(C)c1ccccc21 (configuration not stated) | > 100
CN1C=Cc2c([nH]c3ccccc23)C1 | > 100
Oc1cc2c(cc1O)CNCC2 | > 100
CC(O)c1cc2c3ccccc3nc-2c[nH]1 (configuration not stated) | 3.16
CCC1NC(C(=O)OC)Cc2c1[nH]c1ccc(O)cc21 (stereo in doubt; 14a+14b) | 39
CCC1NC(C(=O)OC)Cc2c1[nH]c1ccc(O)cc21 (stereo in doubt; 14a) | > 100
COC(=O)C1Cc2c([nH]c3ccccc23)C(CO)N1 (stereo in doubt; 18) | 0.51
c1ccc2c(c1)[nH]c1cnccc12 [NORHARMANE] | 1.62
C1=Cc2c([nH]c3ccccc23)CN1 | > 100
O=Cc1cnc2ccccc2c1 | > 100
O=C(O)c1cnc2ccccc2c1 | > 100

Structure (SMILES) | Ki [µM]
COC(=O)c1cc2ccccc2cn1 | 13.2
COC(=O)C1Cc2c([nH]c3ccccc23)C(c2ccccc2)N1 (stereo in doubt; 49) | 54
CC(=O)c1cc2c3ccccc3nc-2c[nH]1 | 0.058
COC(=O)c1cc2c(cn1)[nH]c1ccc(O)cc12 | 0.00266
c1ccc2cnccc2c1 [ISOQUINOLINE] | > 100
O=C(O)C1Cc2ccccc2CN1 (configuration not stated) | > 100
Oc1ccc2[nH]c3c(c2c1)C=CNC3 | > 100
CCOC(=O)c1cc2c(cn1)[nH]c1ccccc12 | 0.0011
O=Cc1ccccn1 [2-PYRIDINECARBOXALDEHYDE] | > 100
COc1cc2c(cc1OC)CNCC2 | > 100
COC(=O)c1cc2c(cn1)[nH]c1ccccc12 [BETA-CCM] | 0.00105
COC(=O)C1Cc2c([nH]c3ccc(O)cc23)CN1 (configuration not stated) | 0.573
O=Cc1cc2c3ccccc3nc-2c[nH]1 | 0.0623
O=Cc1cccnc1 [NICOTINALDEHYDE] | > 100
O=C(O)c1cc2c3ccccc3nc-2c[nH]1 | 24
CCCOC(=O)c1cc2c(cn1)[nH]c1ccccc12 | 0.001
CN(C)CCc1c[nH]c2ccc(O)cc12 [BUFOTENINE] | > 100
CN(C)CCc1c[nH]c2ccccc12 | > 100
COC(=O)C(Cc1c[nH]c2ccccc12)N(C)C (configuration not stated) | > 100
COC(=O)c1cnc2ccccc2c1 | > 100
CCC1NC(C(=O)OC)Cc2c1[nH]c1ccccc21 (configuration not stated) | > 100
CCc1nc(C(=O)OC)cc2c1[nH]c1ccccc12 | 7.54
COC(=O)C1Cc2c([nH]c3ccccc23)C(C)N1 (configuration not stated) | > 50

What follows are molecules tested against T1, GABA-A receptor; anion channel (Rattus norvegicus) (UniProt O09028+P15431+P18506+P18508+P19969+P20236+P23574+P23576+P28471+P28473+P30191+P62813+P63079+P63138+Q91ZM7+Q9ES14) (assay: Hill coefficient for inhibition of ~2 nM [3H]diazepam binding to GABA-A benzodiazepine receptor of rat cerebral cortical membrane).
Summary of the method: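 Rat cerebral cortex tissue was homogenized in 100 volumes of 50 mM Tris-HCl pH 7.4 and washed three times by centrifugation at 20000g. […] Hill coefficients came from least mean squares regression of the inhibition curves.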

Structure (SMILES) | Hill coefficient
OCc1cc2c3ccccc3nc-2c[nH]1 | 0.93
CC(=O)c1cc2c3ccccc3nc-2c[nH]1 | 0.73
COC(=O)c1cc2c(cn1)[nH]c1ccccc12 [BETA-CCM] | 0.7
O=Cc1cc2c3ccccc3nc-2c[nH]1 | 0.93
O=C(O)c1cc2c3ccccc3nc-2c[nH]1 | 0.72

These molecules were tested against T1, GABA-A receptor; anion channel (Rattus norvegicus).

Structure (SMILES) | Hill coefficient
CCOC(=O)c1cc2c(cn1)[nH]c1ccccc12 | 0.74
